Reference: PubChem BioAssay AID2805 (Sanford-Burnham Center for Chemical Genomics, 2010)
Screen size: about 330,000 compounds; about 780 (0.24%) were called active. For the sample, actives were picked, then their nearest neighbours and some compounds at random. A number with no mark means an inactive call.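 Rule for the calls: active = activation factor of at least 2 at 20 µM; inactive = the rest.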

System: intestinal alkaline phosphatase [Mus musculus]
Assay: activators of mouse IAP, primary screen, biochemical, luminescence, uHTS (AID 2805)
Settings: muIAP, CDP-Star luminescence, 30 min; at 10 µM; stronger effect = higher value; 1 = vehicle-only enzyme signal, 0 = enzyme-free wells
In short: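 Assay system: mouse IAP enzyme; Reagent: CDP-Star chemiluminescent phosphatase substrate; Compound: DMSO-dissolved test compounds; Incubation: 30 min, room temperature; Technique: luminescence from enzymatic CDP-Star hydrolysis; Controls: DMSO-only wells and no-enzyme negative control.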

Structure (SMILES) | activation factor
S=C(NCCc1ccccc1)NCc1ccccc1Cl | 2.23 (active)
O=C(CN1CCC(O)(c2cccc(C(F)(F)F)c2)CC1)NCCc1ccccc1 | 0.933
O=C(OCC1O[C@@H](OC(=O)c2cc(O)c(O)c(O)c2)[C@@H](OC(=O)c2cc(O)c(O)c(O)c2)[C@@H](OC(=O)c2cc(O)c(O)c(O)c2)[C@@H]1OC(=O)c1cc(O)c(O)c(O)c1)c1cc(O)c(O)c(O)c1 (some centres undefined) | 0.831
S=C(NC1CCCCC1)NN1CCOCC1 | 0.975
N=c1c2c(-c3ccccc3)c(-c3ccccc3)n(Cc3ccccc3)c2ncn1CCCO | 0.982
C/C(CC(=O)Nc1cccc(F)c1)=N\NC(=O)C(=O)NC1CCCCC1 | 0.807
COc1ccc(NC(=O)c2cn(-c3ccccc3)nc2SC)cc1 | 3.32 (active)
O=CN1CCN(C(=O)c2ccc3c(c2)OCO3)CC1 | 1.06
CCC1CCCCN1C(=S)Nc1ccc(SC(F)F)cc1 (centres undefined) | 0.894
COc1cc(NC(=O)NCC2CCN(Cc3ccc(C)cc3)CC2)cc(OC)c1OC | 2.24 (active)
C=CCOc1cccc(C2NC(=O)c3ccccc3O2)c1 (centres undefined) | 1.01
O=C(NCC1CCCO1)c1ccccc1-c1nc(-c2ccccc2Cl)no1 (centres undefined) | 0.926
O=C(CCn1ccc([N+](=O)[O-])n1)Nc1nccs1 | 1.04
CC1CCCN(C(C(=O)Nc2ccc(C(C)C)cc2)c2ccc3c(c2)OCO3)C1 (centres undefined) | 2.25 (active)
Cc1ccoc1C(=O)Nc1cccc(Oc2ccccc2)c1 | 0.9
COc1ccccc1-c1nn(Cc2ccccc2)cc1C(=O)N1CCN(c2ncccn2)CC1 | 0.95
O=C(COc1ccc(S(=O)(=O)N2CCOCC2)cc1Cl)N1CCOCC1 | 1.01
CCC(=O)N1c2ccccc2NC2=C(C(=O)CCC2)C1c1ccco1 (centres undefined) | 1.01
CC(=O)Nc1ccc(NC(=O)CC2CCCC2)cc1 | 1.03
